# Assay outcomes (PubChem)
# Rows were chosen to be rich in hits. Some 3% of all compounds tested hit in one or more screens of this group.
# rRNA inh HTS – selective bacterial rRNA inhibition in E. coli. actives 1.6% (n = 350,000). E. coli WT GFP vs humanized-ribosome RFP mutants, fluorescence, 24 h; stronger effect = lower value; DMSO median 0, no signal -100. AID 720706. GFP signal change (wild-type ribosome), % (concentration not given with the values);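 active means significant combined selectivity score with lowered wild-type GFP, culture density cut under 30%, mutant RFP and density less affected; inactive means any of these conditions unmet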
# S100A4 MyoIIA – S100A4-myosin IIA interaction inhibition. inhibition, % at 10.7 µM. actives 0.14% (n = 360,000). S100A4/TAMRA-MyoIIA peptide fluorescence polarization;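 active means mean inhibition of at least 70% across replicates, with every replicate also reaching that level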
# Target sequence (P26447 whole entry, looked up): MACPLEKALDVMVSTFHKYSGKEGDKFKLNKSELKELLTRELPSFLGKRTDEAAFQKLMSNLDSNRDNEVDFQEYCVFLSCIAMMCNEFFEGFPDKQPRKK
#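 assay system = human S100A4 monomer with TAMRA-labelled myosin IIA peptide | also added = labelled myosin peptide probe, 5 nM | incubation = 5 min between mix addition and reading | control set = DMSO and TFP controls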
# SIRT5 block – inhibitors of human sirtuin-5 desuccinylase; Q9NXA8; Purified SirT5, succinyl-peptide AMC, trypsin-coupled fluorescence; inhibition, % at 15 µM; actives 1.1% (n = 330,000); AID 652115; in the data active means inhibition above about 15%
# Target sequence (Q9NXA8 whole entry, looked up): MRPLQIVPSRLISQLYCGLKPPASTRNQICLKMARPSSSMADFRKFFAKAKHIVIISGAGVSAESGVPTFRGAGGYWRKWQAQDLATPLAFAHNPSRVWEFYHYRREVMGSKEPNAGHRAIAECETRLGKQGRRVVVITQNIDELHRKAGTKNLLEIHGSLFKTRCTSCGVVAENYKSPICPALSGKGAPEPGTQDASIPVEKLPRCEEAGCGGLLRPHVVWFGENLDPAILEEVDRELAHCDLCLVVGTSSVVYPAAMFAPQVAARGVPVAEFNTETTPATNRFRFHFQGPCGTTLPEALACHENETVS
# C2C12 statin – suppression of simvastatin myotoxicity. actives 0.78% (n = 330,000). C2C12 myotubes + simvastatin, ATP luminescence, 48 h; scaled: DMSO 0, geranylgeraniol control 100. rescue of ATP level, % at 7.49 µM;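 active means mean ATP rescue above about 67%, or every replicate alone reaching that limit, limit read from the data, passing the limit was not always enough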;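 further: myotubes were challenged with 10 µM simvastatin during compound exposure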
# Cneo AK release – causes C. neoformans cell lysis. adenylate kinase release luminescence, 4 h; normalised: neutral wells 0, clomiphene wells 100. lysis activity, % at 15 µM. actives 0.2% (n = 360,000);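 active means mean lysis activity across replicates of at least 80%, whatever share of replicates individually reach that level; inactive means mean lysis activity below 80%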
#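 Assay system: C. neoformans cells. Amount: yeast cell density of 5 × 10^6 cells/mL. Technique: AK luminescence. Buffer or medium: YPD. Times: static 4 h at 37 °C with compound, 1 h detection. Dosing: single-point compound dose. Read-out: lysis from increased AK signal.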
# PGC1a acetyl inh – modulators of PGC1a acetylation; U2OS PGC1a acetylation, AlphaScreen anti-acetyl-lysine; with virally co-expressed GCN5 acetyltransferase; inhibition, % at 15.6 µM; actives 0.17% (n = 350,000);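 active means every replicate shows inhibition of at least 40%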;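 further: 0% = neutral control wells and 100% = positive control wells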
# * marks the source's active call; other numbers are inactive results; . = no result given; ! = repeats disagree.
SMILES,rRNA inh HTS,S100A4 MyoIIA,SIRT5 block,C2C12 statin,Cneo AK release,PGC1a acetyl inh
Cc1c(/C(O)=C2\C(=O)C(=O)N(CCN(C)C)C2c2cccnc2)cnn1-c1ccccc1 (stereo not drawn),.,.,.,17,-2,-2
Cc1ccc2c(c1)C1CN(C)CCC1N2C(=O)COc1ccc(N(C)S(=O)(=O)c2cccs2)cc1 (stereo not drawn),-1,8,-2,.,.,8
O=C(NCc1ccco1)N1c2ccccc2Sc2ccccc21,-24*,-1,-3,53,1,4
C[C@H](CO)N1C[C@H](C)[C@@H](CN(C)C(=O)C2CCOCC2)Oc2ncc(-c3ccccc3)cc2C1=O,5,3,21*,5,-2,2
COc1cccc(N2CCN(c3ncnc4c3[nH]c3ccc(F)cc34)CC2C)c1 (stereo not drawn),.,.,.,-261,0,77*
Cc1noc(C)c1S(=O)(=O)Nc1ccc2c(c1)C(=O)N([C@H](C)CO)C[C@@H](C)[C@@H](CN(C)S(=O)(=O)c1ccc(Cl)cc1)OCCCC[C@H](C)O2,1,-6,8,101*,1,.
COc1cccc(-c2cn(CC[C@H]3CC[C@@H](NC(C)=O)[C@@H](CO)O3)nn2)c1,-1,-4,-5,-3,-1,-5
CCc1nnc(N/N=C/c2ccccc2Cl)n1N,.,.,.,-26,2,72*
C[C@@H]1CN([C@@H](C)CO)C(=O)c2cc(NC(=O)Nc3ccc(C(F)(F)F)cc3)ccc2O[C@@H]1CN(C)C(=O)Nc1ccc2c(c1)OCO2,1,-5,15*,-26,1,-7
N#C[C@@H]1[C@@H](c2ccccc2C2=CCCCC2)[C@H](CO)N1C(=O)NC1CCCCC1,-1,-5,0,.,.,0
Cc1cccc(NC(=O)N2CCCC(CNC(=O)c3ccccc3Cl)C2)c1C (stereo not drawn),3,3,31*,7,0,11
Nc1nc(CSc2ccccc2)nc(N2CCCCC2)n1,-36,2,2,8,.,-4
COc1cc(/C=N/NC(=O)c2c(-c3ccccc3)noc2C)ccc1O,.,.,.,.,.,10
O=C1NC(Cc2ccc(O)cc2)c2nc3ccc(Br)cc3c(=O)n2-c2cc3ccccc3cc21 (stereo not drawn),.,1,-3,3,-5,-3
CCOC(=O)CNC(=O)C12CC3CC(CC(C3)C1)C2,7,0,16*,.,.,.
C[C@@H]1CN([C@H](C)CO)S(=O)(=O)c2ccc(-c3cccc(F)c3)cc2O[C@@H]1CN(C)C(=O)C1CC1,-7,11,-2,5,6,-6
C/C(=N\NC(=O)c1cc(-c2ccc(C)s2)[nH]n1)c1ccco1,-35*,0,1,.,.,.
COc1ccc(S(=O)(=O)Nc2ccc3c(c2)CC(=O)N([C@H](C)CO)C[C@@H](C)[C@@H](CN(C)Cc2ccc(-c4ccccc4)cc2)O3)cc1,2,-6,15,55,-2,-20
C[C@H](CO)N1C[C@H](C)[C@H](CN(C)Cc2ccccc2)OCCCC[C@H](C)Oc2ccc(NC(=O)NC3CCCCC3)cc2C1=O,-5,-17,7,.,-1,10
CCC(=O)OCCNc1cc(Sc2nc3ccccc3s2)c2nonc2c1[N+](=O)[O-],.,.,.,102*,-1,19
CN(C)CC(=O)Nc1ccc2c(c1)[C@H]1C[C@H](CC(=O)NCCN3CCCCC3)O[C@@H](CO)[C@H]1O2,0,-38,-3,1,1,-1
CC(=O)n1nc(-c2ccccc2)nc1NCc1ccc(N(C)C)cc1,-25*,-17,-3,5,0,-2
O=C(Nc1cc(S(=O)(=O)N2CCOCC2)ccc1N1CCOCC1)c1cc2c(s1)CCC2,-11,-4,17*,.,.,-11
CCCCCCCC/C=C\CCCCCCCC(=O)NCCO,.,-1,4,6,-2,-2
Cc1ccc(S(=O)(=O)Nc2ccc3c(c2)CC(=O)N([C@H](C)CO)C[C@H](C)[C@H](CN(C)CC2CCCCC2)O3)cc1,.,-7,4,-14,7,-11
SMILES,rRNA inh HTS,S100A4 MyoIIA,SIRT5 block,C2C12 statin,Cneo AK release,PGC1a acetyl inh
CC1CCN(Cc2cc(=O)oc3ccc(C(C)C)cc23)CC1,-23*,-1,-1,-2,-1,4
C[C@H]1CCCCO[C@H](CN(C)C(=O)Nc2ccccc2)[C@@H](C)CN([C@@H](C)CO)C(=O)c2cc(NS(=O)(=O)c3ccc(F)cc3)ccc2O1,-5,.,.,.,3,-1
CCC(C)[C@H]1CN=C(N)N1CCCc1cc(OC)c(OC)c(OC)c1 (stereo partly drawn),3,-4,23*,10,-2,.
CCCNC(=O)Nc1ccc2c(c1)C(=O)N(C)C[C@@H](OC)[C@H](C)CN(C(=O)C1CCC1)[C@@H](C)CO2,1,-1,-6,-10,-2,.
C[C@H]1CN([C@@H](C)CO)C(=O)c2cc(NC(=O)Nc3ccc(C(F)(F)F)cc3)ccc2O[C@H]1CN(C)Cc1ccc(C(=O)Nc2ccccc2N)cc1,1,-1,2,.,.,-5
CCNc1nc(NCC)nc(Nn2cnnc2)n1,10,-4,0,99*,-4,6
COc1ccc(NC(=O)N(C)C[C@@H]2OCCCC[C@@H](C)Oc3ccc(NS(=O)(=O)c4ccc(Cl)cc4)cc3C(=O)N([C@@H](C)CO)C[C@@H]2C)cc1,0,2,3,.,12,-10
O=C(NCCN1CCOCC1)C1CCC(CNS(=O)(=O)c2ccc(Cl)cc2)CC1 (stereo not drawn),18,-20,24*,-8,0,-2
CCCCn1c(=N)n(CC(=O)c2ccc(OC)cc2)c2ccccc21,-43*,3,-2,.,.,.
Cc1cc(C)n(-c2ccc(C(=O)OCn3nnc4ccccc4c3=O)cc2)n1,-20,-2,3,1,0,-1
COc1ccccc1-c1cccc([C@@H]2C[C@H]3[C@H](CON3C)CN2C(=O)CCc2ccccc2)c1,-3,-7,17*,3,4,-4
Cc1cc2ncn(/N=C/c3ccc([N+](=O)[O-])o3)c2cc1C,17,-3,-3,87*,-3,-11
